Source: PubChem BioAssay
This is a sample that favours compounds with a hit; in the whole collection about 3.5% have one here.
MrgX1 antagonist = antagonists of human MrgX1 receptor, primary screen, HEK293 cells, Fluo-4 calcium flux. Mas-related G-protein coupled receptor member X1 (Homo sapiens), Q96LB2. BAM8-22 antagonism; hits give low values. B-score at 10 µM. hit rate 1.3% among 310,000. AID 588676, 2011;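 active = calcium-response B-score plate-corrected more than 3 library SD below zero, starting fluorescence within 5 deviations, no agonist response on first addition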;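 note: peak minus trough fluorescence over baseline after final BAM8-22 challenge near maximal dose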
Target sequence (Q96LB2 whole entry, looked up): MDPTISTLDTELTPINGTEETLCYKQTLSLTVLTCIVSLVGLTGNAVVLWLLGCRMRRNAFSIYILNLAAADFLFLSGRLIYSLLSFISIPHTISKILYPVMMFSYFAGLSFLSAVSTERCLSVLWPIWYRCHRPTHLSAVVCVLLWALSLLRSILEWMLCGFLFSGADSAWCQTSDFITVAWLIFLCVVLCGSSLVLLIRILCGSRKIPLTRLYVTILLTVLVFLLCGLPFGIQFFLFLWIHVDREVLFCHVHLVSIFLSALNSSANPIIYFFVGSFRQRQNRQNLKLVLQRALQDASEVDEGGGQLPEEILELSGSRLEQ
RGS4 pot = RGS4 potentiators or activators, primary screen, cell-based, HEK293 M3R inducible RGS4, calcium flux; carbachol calcium flux Fluo4; hits give low values; B-score at 10 µM; hit rate 0.92% among 310,000;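 active = B-score of the integrated calcium signal more than 4 SD below the library mean, with starting fluorescence not abnormally high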;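 note: negative B-score means reduced calcium response which marks RGS4 activation or potentiation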
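Test system: HEK293 cells with stable M3R and inducible RGS4; also added: carbachol at ECmax as muscarinic agonist stimulus; schedule: dye loading 30 min 37 °C, buffer rest 30 min RT; technique: kinetic calcium fluorescence imaging with Fluo4-AM dye, 2 µM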
MrgX1 agonist = agonists of human MrgX1 receptor, primary screen, HEK293 cells, Fluo-4 calcium flux; B-score at 10 µM; hit rate 0.44% among 310,000; Fluo-4 calcium fluorescence, agonist mode; hits give high values; Mas-related G-protein coupled receptor member X1 (Homo sapiens), Q96LB2;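 active = calcium response B-score plate-corrected fluorescence ratio at least 3 library SD, with starting fluorescence B-score inside 5 SD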
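Test system: Stable human MrgX1 HEK293 cell line | Schedule: Overnight plating before 1 h dye loading | Read-out basis: Baseline-normalised fluorescence change ratio, B-scored | Detection: Kinetic calcium dye fluorescence, Fluo-4 NW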
MrgX1 allo act = positive allosteric modulators of MrgX1, primary screen, HEK293 cells, Fluo-4 calcium flux; Mas-related G-protein coupled receptor member X1 (Homo sapiens), Q96LB2; B-score at 10 µM; FDSS; hits give high values; hit rate 0.63% among 310,000;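 active = plate-corrected calcium response at least 3 library SD above typical, normal starting fluorescence, not activating the receptor alone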;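 note: compound read alongside a low EC10 to EC30 dose of BAM8-22 agonist; peak minus trough fluorescence over baseline measured at the second addition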
RGS4 block = RGS4 inhibitors, primary screen, cell-based, HEK293 M3R inducible RGS4, calcium flux | AID 463165, 2010 | Fluo-4 calcium flux; hits give high values; triggered by carbachol at its EC20 | B-score at 10 µM | hit rate 0.45% among 310,000;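 active = B-score, a plate-corrected calcium signal, over three deviations above library mean, with baseline fluorescence within five deviations of library mean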;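 note: RGS4 expression induced by doxycycline in cells with stable M3 receptor; B-score is computed from the integrated fluorescence ratio over baseline after carbachol; higher B-score means a larger calcium signal and so more RGS4 inhibition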
Target sequence (P49798 whole entry, looked up): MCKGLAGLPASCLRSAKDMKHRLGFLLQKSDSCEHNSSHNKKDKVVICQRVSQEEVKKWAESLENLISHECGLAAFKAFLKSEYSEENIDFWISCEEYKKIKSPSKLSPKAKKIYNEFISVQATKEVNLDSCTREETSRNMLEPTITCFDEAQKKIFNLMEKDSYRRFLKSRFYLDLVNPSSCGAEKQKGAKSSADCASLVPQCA
MrgX1 antag conf = MrgX1 receptor antagonists, duplicate retest, confirmation, HEK293 cells, Fluo-4 calcium flux. remaining BAM8-22 calcium response % of control (hits give low values), % at 10 µM. BAM8-22 calcium flux; hits give low values. shares compounds with MrgX1 antagonist. hit rate 19% among 2,300;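 active = remaining agonist calcium response no higher than 100% minus 3 SD of agonist-only control wells, with starting fluorescence near control levels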;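 note: agonist BAM8-22 given at a near maximal EC90 to ECmax level; peak minus minimum fluorescence divided by baseline after agonist addition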
HEK293 Ca flux = nonspecific calcium signal in parental HEK293, confirmation, counter-screen for MrgX1 antagonist project, parental HEK293 cells, Fluo-4 calcium flux | shares compounds with MrgX1 antagonist | Fluo-4 calcium fluorescence, FDSS | fluorescence ratio F(max-min)/F0 at 10 µM | hit rate 2% among 4,000;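 active = duplicate-averaged calcium fluorescence ratio at least three times the standard deviation of buffer wells, a nonspecific response in parental cells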
HEK293 Ca counter = calcium response in parental HEK293 cells, primary screen, counter-screen for MrgX1 allosteric activator project, cell-based, Fluo-4 calcium flux, duplicate. fluorescence ratio F(max-min)/F0 at 10 µM. AID 624114, 2012. shares compounds with MrgX1 antagonist. hit rate 0.4% among 4,000. Fluo-4 fluorescence ratio; hits give high values;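 active = calcium fluorescence ratio, averaged over duplicates, at least 3 SD of the buffer-well ratio, meaning a nonspecific response in receptor-free cells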;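 note: untransfected parental HEK293 lacking MrgX1 used as counterscreen for MrgX1 allosteric activators; fluorescence change taken during the second addition on a kinetic imager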
HEK293 Ca cntr2 = calcium response in parental HEK293 cells, primary screen, counter-screen for MrgX1 agonist project, cell-based, Fluo-4 calcium flux, duplicate, agonist mode | shares compounds with MrgX1 antagonist | Fluo-4 calcium fluorescence (FDSS); hits give high values | fluorescence ratio F(max-min)/F0 at 10 µM | hit rate 8.7% among 4,000;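 active = calcium fluorescence ratio at least three times the spread of buffer wells, meaning a non-specific response in parental cells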
Each line names hits and unclear results; the compound was inactive in the other large screens (follow-up assays come after a bar, where shown).

COc1cc(/C=C2\C(=O)NN(c3ccc(C)cc3)C2=O)cc([N+](=O)[O-])c1O	none
COc1cccc(C(=O)NCc2cccnc2)c1	MrgX1 antagonist -5.5 | MrgX1 antag conf inactive | HEK293 Ca flux inactive | HEK293 Ca counter inactive | HEK293 Ca cntr2 inactive
Cc1ccc(S(=O)(=O)N2CCN(C(=O)c3ccnn3C)CC2)cc1C	MrgX1 antagonist -5.7 | MrgX1 antag conf inactive | HEK293 Ca flux inactive | HEK293 Ca counter inactive | HEK293 Ca cntr2 inactive
O=C(CCCn1c(=O)[nH]c2cc(Cl)ccc2c1=O)NCCC1=CCCCC1	none
CC(C)(O)C#Cc1ccc(C(=O)NCc2ccccc2F)cc1	none
CCOC(=O)NC(NC(=O)OCC)C(=O)c1ccc(F)cc1	MrgX1 antagonist -5.1 | MrgX1 antag conf inactive | HEK293 Ca flux inactive | HEK293 Ca counter inactive | HEK293 Ca cntr2 inactive
CCOc1ccc(S(=O)(=O)N(C)CC(=O)N2CCN(CC)CC2)cc1	none
O=C1C(=O)N(Cc2cccnc2)C(c2ccccn2)/C1=C(/O)c1ccc(F)cc1 (centres undefined)	MrgX1 antagonist -5.1 | MrgX1 antag conf inactive | HEK293 Ca flux inactive | HEK293 Ca counter inactive | HEK293 Ca cntr2 inactive
COC(=O)c1cn(CCOc2ccccc2)c2ccccc12	none
COc1cccc(C2=CC(c3cccs3)n3nnnc3N2)c1 (centres undefined)	MrgX1 antagonist -5.5 | MrgX1 antag conf 84% | HEK293 Ca flux inactive | HEK293 Ca counter inactive | HEK293 Ca cntr2 inactive
COC(=O)[C@@]12CCCN1[C@H](c1ccc(-c3ccc(OC)cc3)cc1)[C@@H]1C(=O)N(C)C(=O)[C@@H]12	none
COCCNC(=O)c1ccc2c(=O)n(CCOC)c(=O)[nH]c2c1	MrgX1 antagonist -6.2 | MrgX1 antag conf inactive | HEK293 Ca flux inactive | HEK293 Ca counter inactive | HEK293 Ca cntr2 inactive
CCOc1ccc(N(CC(=O)Nc2ccc(OC)cc2OC)S(=O)(=O)c2c(C)[nH]c(=O)[nH]c2=O)cc1	none
CCOC(=O)C1=C(CCc2ccccc2)NC(=O)NC1c1ccc(C#N)cc1 (centres undefined)	none
Cc1ccc2sc(NC(=O)CSc3nc(C)cc(C)c3C#N)nc2c1	MrgX1 antagonist -6.4 | MrgX1 antag conf inactive | HEK293 Ca flux inactive | HEK293 Ca counter inactive | HEK293 Ca cntr2 inactive
Cc1ccc2c(c1)CCCN2S(=O)(=O)c1cccc(C(=O)Nc2ccccc2C(=O)O)c1	MrgX1 antagonist -6.67 | MrgX1 antag conf 66.9% | HEK293 Ca flux inactive | HEK293 Ca counter inactive | HEK293 Ca cntr2 inactive
O=C(COC(=O)Cc1ccc(Cl)cc1)Nc1ccc(OC(F)F)cc1	none
Cc1ccc2cc(CN(c3cccc(C)c3C)S(=O)(=O)c3ccccc3)c(=O)[nH]c2c1	none
CC(=O)NC(=S)Nc1ccccc1C(=O)NC1CCCCC1	MrgX1 antagonist -8.3 | MrgX1 antag conf inactive | HEK293 Ca flux inactive | HEK293 Ca counter inactive | HEK293 Ca cntr2 inactive
O=[N+]([O-])c1ccc(-c2nc3ccc([N+](=O)[O-])cc3[nH]2)cc1	MrgX1 antagonist -10 | MrgX1 antag conf inactive | HEK293 Ca flux inactive | HEK293 Ca counter inactive | HEK293 Ca cntr2 inactive
CC(C(=O)Nc1ccccc1F)N1CCN(C)CC1 (centres undefined)	none
COc1ccc(NC(=O)C2(c3ccccc3)CCCC2)cc1	none
O=C(Cc1c(F)cccc1Cl)Nc1ccon1	MrgX1 antagonist -6.5 | MrgX1 antag conf inactive | HEK293 Ca flux inactive | HEK293 Ca counter inactive | HEK293 Ca cntr2 inactive
O=c1[nH]nc2n1CCCCC2	MrgX1 antagonist -10 | MrgX1 antag conf inactive | HEK293 Ca flux inactive | HEK293 Ca counter inactive | HEK293 Ca cntr2 inactive
S=C(NCCNC(=S)Nc1ccccc1Cl)Nc1ccccc1Cl	MrgX1 antagonist -4.7 | MrgX1 antag conf 85% | HEK293 Ca flux inactive | HEK293 Ca counter inactive | HEK293 Ca cntr2 inactive
N#CCCN(Cc1ccccc1)C(=O)Nc1ccccc1	none
Cc1ccccc1CNC(=O)c1ccccc1N(C)S(=O)(=O)c1ccccc1	none
COc1ccccc1NC(=O)CSc1ccc(-c2ccc(-n3ccnc3)cc2)nn1	MrgX1 antagonist -5.1 | MrgX1 antag conf inactive | HEK293 Ca flux inactive | HEK293 Ca counter inactive | HEK293 Ca cntr2 inactive
Cc1occc1C(=O)Nc1cnn(CCCC(=O)O)c1	MrgX1 antagonist -4.9 | MrgX1 antag conf inactive | HEK293 Ca flux inactive | HEK293 Ca counter inactive | HEK293 Ca cntr2 inactive
CC1CCC(C(C)C)C(OC(=O)Cn2c(-c3ccc(Cl)cc3)[n+](C)c3ccccc32)C1 (centres undefined)	MrgX1 antagonist -9.9, RGS4 pot -8.6 | MrgX1 antag conf 45% | HEK293 Ca flux inactive | HEK293 Ca counter inactive | HEK293 Ca cntr2 inactive
CCOC(=O)c1cnc(SC)nc1Oc1cccc(NS(=O)(=O)c2ccc(Cl)cc2)c1	MrgX1 antagonist -8.65 | MrgX1 antag conf 72.9% | HEK293 Ca flux inactive | HEK293 Ca counter inactive | HEK293 Ca cntr2 inactive
CCOc1ccc(CNC(=O)C(=O)c2cn(CC(=O)N3CCOCC3)c3ccccc23)cc1OC	none
COc1ccc(CCNC(=O)c2ccc(CNS(=O)(=O)c3cc(C)ccc3C)cc2)cc1OC	none
CC1CC(C)CN(CCCCOc2ccc([N+](=O)[O-])cc2)C1 (centres undefined)	none
O=S(=O)(NCC(c1ccco1)N1CCc2ccccc2C1)c1ccc(Br)cc1 (centres undefined)	none
CCC(C)C(=O)Nc1nc(C)c(-c2csc(Nc3cc(OC)ccc3OC)n2)s1 (centres undefined)	MrgX1 antagonist -5.9 | MrgX1 antag conf inactive | HEK293 Ca flux inactive | HEK293 Ca counter inactive | HEK293 Ca cntr2 inactive
COc1cc2c(cc1OC)CN(CC(=O)Nc1cccc(C(F)(F)F)c1)CC2	none
